KCNQ1 act – potentiates or activates the human KCNQ1 potassium channel; actives 0.35% (n = 310,000); CHO-K1 KCNQ1, thallium flux FluxOR fluorescence; active compounds read high; AID 2648; P51787; B-score at 10 µM;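 active = fluorescence ratio B-score, a plate-corrected score, at least three library SD, with initial intensity B-score within 5 SD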
Target sequence (P51787 whole entry, looked up): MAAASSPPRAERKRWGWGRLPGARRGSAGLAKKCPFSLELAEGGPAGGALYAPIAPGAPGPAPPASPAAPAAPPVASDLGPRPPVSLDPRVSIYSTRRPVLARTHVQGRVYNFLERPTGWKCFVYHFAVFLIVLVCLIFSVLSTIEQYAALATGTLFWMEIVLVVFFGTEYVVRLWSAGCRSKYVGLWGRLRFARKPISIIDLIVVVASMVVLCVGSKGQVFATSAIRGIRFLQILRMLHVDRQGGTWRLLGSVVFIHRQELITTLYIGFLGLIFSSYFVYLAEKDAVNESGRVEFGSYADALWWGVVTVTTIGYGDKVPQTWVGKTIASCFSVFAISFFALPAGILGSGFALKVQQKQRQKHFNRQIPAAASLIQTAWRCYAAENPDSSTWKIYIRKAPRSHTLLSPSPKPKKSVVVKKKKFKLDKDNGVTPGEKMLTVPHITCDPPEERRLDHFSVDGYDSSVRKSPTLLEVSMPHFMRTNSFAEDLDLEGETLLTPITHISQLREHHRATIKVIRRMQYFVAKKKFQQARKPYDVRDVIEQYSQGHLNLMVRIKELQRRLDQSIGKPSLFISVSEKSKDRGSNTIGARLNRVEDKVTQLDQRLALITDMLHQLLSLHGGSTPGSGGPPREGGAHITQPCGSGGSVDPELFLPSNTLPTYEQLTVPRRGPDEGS
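assay system = KCNQ1-transfected CHO-K1 cells | medium = assay buffer with matched DMSO | probe or stimulus = depolarizing K+/Tl+ stimulus, K2SO4 and Tl2SO4 each 12.5 mM in 5x stock | dosing = single dose | incubation = dye 90 min, compound 20 min, room temperature | detection = kinetic FluxOR fluorescence, 10 s baseline plus 110 s post-stimulus | evaluation = ratio B score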
KCNQ1 inh – inhibitors of human KCNQ1 potassium channel; P51787; CHO-K1 KCNQ1, FluxOR thallium flux fluorescence; active compounds read high; B-score at 10 µM; actives 1.3% (n = 310,000); AID 2642;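 active = compounds whose thallium flux B-score, printed positive for inhibition, exceeds three library SD while starting fluorescence stays within three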;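 also: channel opened by potassium depolarization with thallium stimulus after 20 min compound exposure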
hERG protect – hERG (human) protection from proarrhythmic block; Q12809; CHO-hERG, FluxOR thallium flux, dofetilide IC70 present; activation (rescue from dofetilide block), less the hit threshold, % at 10 µM; actives 0.51% (n = 310,000);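 active = activation above the mean of controls blocked by dofetilide plus 5 SD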;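 also: thallium influx through hERG after potassium depolarization seen as dye fluorescence rise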
Cl transport mod – KCC2 (human) Cl- transport modulation; Q9H2X9; KCC2 cells, thallium flux FluoZin-2 fluorescence; B-score of Tl+ flux slope (higher = more flux/activation; lower = inhibition) at 10 µM; actives 2.2% (n = 190,000);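 active = thallium flux slope and its plate-corrected score both differing from the plate sample mean at a set confidence after two filtering rounds, in either direction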;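 also: slope of fluorescence scaled to starting intensity during 10 to 20 s after thallium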
KCNK3 inh – human KCNK3 channel inhibition, primary screen. CHO-KCNK3 thallium flux, FluxOR fluorescence; active compounds read low. B-score at 10 µM. actives 0.84% (n = 340,000). AID 602410;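 active = B-score under library mean minus 4 SD, starting fluorescence ratio at most library mean plus 5 SD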;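 also: more negative B-score means stronger inhibition of thallium flux through KCNK3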
KCNK9 inh – human KCNK9 channel inhibition; Q9NPC2; HEK293 KCNK9, FluxOR thallium flux fluorescence; active compounds read low; B-score at 10 µM; actives 1.2% (n = 310,000);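 active = ratio B-score over 3 SD below the library mean, with starting fluorescence within 5 SD of its mean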;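 also: negative B-score means less thallium flux so channel inhibition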
KCC2 secondary – KCC2 (human) modulation, secondary assay. shares compounds with Cl transport mod. HEK293-KCC2, thallium flux, FluoZin2 fluorescence; active compounds read high. normalised thallium flux (F/F0 slope) at 10 µM. actives 15% (n = 3,700). AID 1713;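 active = thallium flux slope above the same plate's solvent-only control mean plus 3 SD; inconclusive = the two replicate wells disagree; inactive = no significant difference from solvent-only control wells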
KCC2 bumet counter – thallium flux persisting under bumetanide in KCC2 cells, counter-screen secondary assay. shares compounds with Cl transport mod. HEK293-KCC2 + bumetanide/ouabain, thallium flux FluoZin2; active compounds read high. normalized thallium flux at 10 µM. actives 49% (n = 3,700);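 active = thallium entry rate above the same plate's blocked-transporter control wells by more than 3 SD; inconclusive = the two repeat wells disagree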;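 also: raw slope of fluorescence over initial fluorescence between 10 and 20 s after thallium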
KCC2 sec2 – confirmation of human KCC2 transport modulators. AID 1715. normalized thallium flux at 10 µM. actives 23% (n = 3,700). shares compounds with Cl transport mod. HEK293-KCC2, thallium flux FluoZin2 fluorescence; actives lie on both sides; F/F0 rise rate, 10–20 s post-thallium;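 active = thallium flux slope more than 3 SD above or below the plate's solvent-only control mean, mostly below; inconclusive = the two repeat wells disagreed; inactive = no significant shift from solvent-only controls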;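 also: raw slope with 0.1% DMSO as baseline and bumetanide as block control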
HEK293 Tl flux – parental HEK flux effect, counter-screen. shares compounds with Cl transport mod. HEK293 parental cells, thallium flux FluoZin2, ouabain; baseline-ratio fluorescence slope, 10–20 s after thallium. thallium flux rate (normalised fluorescence) at 10 µM. actives 46% (n = 3,700);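 active = thallium flux rate significantly above the same plate's solvent-only control wells, beyond their mean plus 3 SD; inconclusive = the two replicate wells gave conflicting results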
KCC2 ouabain – KCC2 (human) modulation, ouabain retest; AID 1717; shares compounds with Cl transport mod; raw Tl+ flux slope (below DMSO = inhibition, above = activation) at 10 µM; HEK293-KCC2, thallium flux FluoZin2 fluorescence; bidirectional: low = inhibitor, high = activator; actives 48% (n = 3,700);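 active = thallium flux slope beyond 3 SD from same-plate DMSO control mean in most replicates, usually higher, sometimes lower; inconclusive = repeat tests gave conflicting results; inactive = no significant difference from controls in most replicates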;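 also: slope of initial-normalized fluorescence between seconds 10 and 20 after thallium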
HEK293 Tl flux2 – counter-screen for KCC2 modulators: effect in parental HEK293 cells; shares compounds with Cl transport mod; thallium flux FluoZin-2 fluorescence slope; thallium flux slope at 10 µM; actives 33% (n = 3,700); AID 1718;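 active = thallium flux slope above the same plate's solvent-control mean plus 3 SD in both duplicate wells; inconclusive = duplicate wells that disagreed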;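 also: run without ouabain in cells lacking the KCC2 cotransporter; slope of fluorescence scaled to its starting value between 10 and 20 s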
KCNQ1 block val – human KCNQ1 channel inhibition, validation assay | shares compounds with KCNQ1 inh | KCNQ1 cell line, FluxOR thallium flux fluorescence | inhibition, % at 10 µM | actives 93% (n = 1,600) | AID 588353;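 active = primary screen active, with duplicate mean exceeding buffer control mean plus 3 SD of buffer wells, cut at about 28% in these data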;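 also: 0% = buffer control ratio and 100% = XE991 inhibitor control ratio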
CHO Tl flux – activity in parental CHO cells lacking KCNQ1; actives 21% (n = 1,600); parental CHO-K1, FluxOR thallium flux fluorescence ratio; active compounds read low; zero means no signal rise above baseline; AID 588366; fluorescence ratio (Tl flux) at 10 µM; shares compounds with KCNQ1 inh;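 active = mean of duplicate thallium-flux fluorescence ratios in parental host cells more than 5 SD below the buffer control mean, cut at about 0.38 in these data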;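 also: ratio is peak minus minimum fluorescence divided by baseline fluorescence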
KCNQ1 APC inh – confirmation of human KCNQ1 potassium channel inhibitors by electrophysiology | shares compounds with KCNQ1 inh | KCNQ1-CHO cells, automated patch clamp current | calls only at 10 µM | actives 20% (n = 490) | AID 624120;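 active = KCNQ1 current drop exceeding 3 SD of negative control wells, seen in both duplicate runs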;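 also: steady state current during a 2 s step from -80 to +40 mV; negative values mean current inhibition and positive values mean potentiation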
KCNQ2 spec – rat KCNQ2 inhibition in KCNQ1 inhibitor specificity screen; KCNQ2 cells, FluxOR thallium flux fluorescence; shares compounds with KCNQ1 inh; inhibition, % at 10 µM; actives 71% (n = 1,600);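 active = mean percent inhibition of the KCNQ2 thallium signal more than 5 SD above the buffer-only control wells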;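 also: KCNQ2 expressed in CHO cells; 0% = buffer control wells and 100% = XE-991 inhibitor control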
KCNQ1 KCNE1 spec – human KCNQ1/KCNE1 inhibition in KCNQ1 specificity screen; shares compounds with KCNQ1 inh; KCNQ1/KCNE1 cells, FluxOR thallium flux fluorescence; inhibition, % at 10 µM; actives 77% (n = 1,600); AID 652147;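 active = mean percent inhibition of duplicate wells above the buffer-only control mean plus 3 SD of those controls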;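 also: 0% = buffer only wells and 100% = XE-991 inhibitor control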
KCNK9 block conf – human KCNK9 inhibitor confirmation; shares compounds with KCNK9 inh; HEK293 KCNK9 cells, FluxOR thallium flux fluorescence; inhibition, % at 10 µM; actives 43% (n = 4,900);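 active = thallium signal inhibited by more than 5 SD of the compound-free buffer control wells, on both duplicate plates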;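 also: 0% = assay buffer control wells without compound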
Kir21 sel – tests whether KCNK9 modulators also affect mouse Kir2.1; shares compounds with KCNK9 inh; Kir2.1 cells, FluxOR thallium flux fluorescence; inhibition, % at 10 µM; actives 4% (n = 4,900); AID 492993;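 active = thallium signal drop more than 5 SD beyond the mean of the no-compound control wells, seen in both duplicate plates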;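 also: signal is fluorescence rise after thallium addition divided by baseline fluorescence; plate controls were assay buffer only for no effect and full block by chlorpromazine control for full effect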
HEK293 Tl ctr – second check of KCNK9 modulator effects in non-induced HEK293 cells; shares compounds with KCNK9 inh; FluxOR thallium flux; inhibition, % at 10 µM; actives 40% (n = 4,900);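 active = thallium signal drop beyond 5 SD of the untreated control mean, on both duplicate plates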;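 also: plate controls were buffer only IC0 wells for no effect and SID17386958 at its maximal inhibitory level for full effect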
KCNK3 confirm – confirmation of human KCNK3 two-pore domain potassium channel inhibitors. shares compounds with KCNK3 inh. CHO-KCNK3 thallium flux, FluxOR fluorescence; 0% buffer, 100% carvedilol maximal block. ratio percent of control, % at 10 µM. actives 99% (n = 2,400). AID 651638;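 active = ratio percent of control, averaged over triplicates, above buffer control mean plus 5 SD, cut at about 64% in these data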;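 also: ratio is the fluorescence rise from min to max over baseline after thallium stimulus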
KCNK3 uninduced – KCNK3 inhibitor counter-screen hit in non-induced cells. actives 40% (n = 2,400). non-induced KCNK3 parental cells, FluxOR thallium flux; active compounds read low. thallium flux ratio (lower = more inhibition) at 10 µM. AID 651747. shares compounds with KCNK3 inh;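 active = thallium flux ratio, averaged over three wells, more than 5 SD below the buffer control mean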;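 also: host cells are CHO cells without KCNK3 induction; ratio is peak minus trough fluorescence over baseline then normalized to buffer controls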
* hit, by the source's call; i = inactive; ? = inconclusive; . = no result given; + = active, no number. Most compounds without a hit are left out; they make up all but 4.1% or so of the library.

SMILES | KCNQ1 act | KCNQ1 inh | hERG protect | Cl transport mod | KCNK3 inh | KCNK9 inh | KCC2 secondary | KCC2 bumet counter | KCC2 sec2 | HEK293 Tl flux | KCC2 ouabain | HEK293 Tl flux2 | others
O=c1cccc2n1CC1CNC[C@H]2C1 | . | . | . | . | i | . | . | . | . | . | . | .
Brc1cccc(CNCCc2ccc3c(c2)OCO3)c1 | i | 6* | -1 | . | i | i | . | . | . | . | . | . | KCNQ1 block val=100*;CHO Tl flux=0.44;KCNQ1 APC inh=+;KCNQ2 spec=86%*;KCNQ1 KCNE1 spec=54%*
COc1ccc(OC)c(NP(=O)(Oc2ccccc2)Oc2ccccc2)c1 | i | i | -5 | . | i | i | . | . | . | . | . | .
COc1ccccc1CN1CCCC(C(=O)c2ccccc2SC)C1 (stereo unspecified) | i | i | -6 | . | i | i | . | . | . | . | . | . | KCNK9 block conf=i;Kir21 sel=i;HEK293 Tl ctr=i
O=c1[nH]c(O)c(N=Nc2cc([N+](=O)[O-])ccc2O)c(=O)[nH]1 | i | i | -5 | . | i | i | 0.0072 | ? | 0.032 | 0.008 | 0.019 | 0.012
O=C1C2CCCN2C(c2cccnc2)N1c1nccs1 (stereo unspecified) | i | i | -7 | 3.2* | i | i | 0.016 | ? | 0.028 | 0.0075 | 0.016 | 0.0099
Cn1cnc(CCN)c1 | i | i | -5 | . | i | i | . | . | . | . | . | .
O=C1/C(=C\c2ccncc2)N2CCC1CC2 | i | i | -2 | 0.53 | i | i | . | . | . | . | . | .
CCCC(=O)OCC[N+](C)(C)C | i | i | -9 | 4.9* | i | i | ? | 0.008 | 0.029 | 0.0072 | 0.022 | 0.0098
CCCCn1c(O)c(/C=C/C=Nc2ccccc2)c(=O)[nH]c1=O | i | i | -5 | -4.7* | i | -9.2* | 0.0026* | -0.0018* | 0.025* | 0.0019* | 0.0084* | 0.007* | KCNK9 block conf=i;Kir21 sel=i;HEK293 Tl ctr=54%*
COc1cccc(-n2c(-c3ccoc3)nc3ccccc3c2=O)c1 | i | i | -8 | . | i | -18* | 0.0066 | 0.0041 | 0.031 | 0.0072 | 0.018 | 0.0098 | KCNK9 block conf=i;Kir21 sel=i;HEK293 Tl ctr=i
COC(=O)c1ccc(COc2cc(C)cc3oc(=O)c4c(c23)CCCC4)o1 | i | i | -4 | . | -9.1* | -13* | 0.0075 | 0.0044 | 0.027 | 0.0049* | ? | 0.0084 | KCNK9 block conf=26%*;Kir21 sel=i;HEK293 Tl ctr=i;KCNK3 confirm=100*;KCNK3 uninduced=i
CCCCCn1c(=O)c(C(=O)Nc2cnccn2)c(O)c2ccccc21 | i | 8* | -10 | . | -10* | i | . | . | . | . | . | . | KCNQ1 block val=78*;CHO Tl flux=0.67;KCNQ2 spec=i;KCNQ1 KCNE1 spec=68%*
CNC(=O)NC(O)C(Cl)(Cl)Cl (stereo unspecified) | i | i | -4 | . | i | i | . | . | . | . | . | .
CCC(C)n1c(O)c(C=Nc2cccc(C(F)(F)F)c2)c(=O)[nH]c1=S (stereo unspecified) | i | i | -4 | 0.77 | i | i | 0.0062 | 0.018* | 0.03 | 0.019* | 0.025* | 0.015*
CCCCCn1c(=O)c(C(=O)Nc2ccccc2S(N)(=O)=O)c(O)c2ccccc21 | i | 9* | -10 | -1.5 | i | i | . | . | . | . | . | . | KCNQ1 block val=75*;CHO Tl flux=0.45;KCNQ2 spec=i;KCNQ1 KCNE1 spec=i
CCOC(=O)C(O)(c1ccc(NC(=O)c2ccc(Cl)c(Cl)c2)cc1)C(F)(F)F (stereo unspecified) | i | 6* | -9 | -0.2 | i | i | . | . | . | . | . | . | KCNQ1 block val=123*;CHO Tl flux=0.53;KCNQ1 APC inh=i;KCNQ2 spec=93%*;KCNQ1 KCNE1 spec=144%*
CCOC(=O)C1(CCOc2ccccc2)CCN(Cc2ccccc2OC)CC1 | i | i | -11 | . | i | i | . | . | . | . | . | . | KCNK9 block conf=i;Kir21 sel=i;HEK293 Tl ctr=i
COC(=O)C1=C(c2ccc(F)cc2OCc2ccccc2)C[C@@H]2CC[C@H]1N2C(=O)N1CCC(O)(c2ccc(Cl)cc2)CC1 | . | . | . | . | i | . | . | . | . | . | . | .
